Results reported in ChEMBL document CHEMBL1149778, “Synthesis of some novel 2,4-disubstituted thiazoles as possible antimicrobial agents” (2008).
≈ marks a conversion by molar mass, not a printed value.

What was measured:
Aspergillus flavus [1] = assay: Antifungal activity against Aspergillus flavus NCIM No.524 assessed as zone of inhibition by serial plate dilution method; type: functional
Procedure, shortened: (§1)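 Sabouraud agar (peptone, D-glucose, agar; pH 5.7), 20 ml per dish, lawned with a saline spore suspension from a loopful of fungus. Excess decanted, plates dried 1 h at 37 °C. Wells punched and compounds in DMSO added, DMSO as control. Triplicate plates, 37 °C for 3-4 days; inhibition-zone diameter measured.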

Bacillus subtilis [2] = assay: Antibacterial activity against Bacillus subtilis assessed as zone of inhibition after 16 to 18 hrs by serial plate dilution method; type: functional
Procedure, shortened: (§2)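 Agar well diffusion: 20 ml agar per dish seeded with bacterial suspension, excess decanted, dishes held 1 h at 37 °C. Wells punched, compounds in DMSO added at their MIC levels, DMSO wells as control. Zone of inhibition measured.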

Talaromyces marneffei [3] = assay: Antifungal activity against Penicillium marneffei assessed as zone of inhibition by serial plate dilution method; type: functional; procedure, shortened: as §1
Escherichia coli [4] = assay: Antibacterial activity against Escherichia coli ATTC 25922 after 16 to 18 hrs by serial plate dilution method; type: functional; conditions: ATCC25922
Procedure, shortened: (§3)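 MIC by broth serial dilution: compound serially diluted in Mueller-Hinton broth, tubes adjusted to […] with phosphate buffer. Standardized bacterial suspension inoculated, incubated 16-18 h at 37 °C. MIC read as the lowest concentration with no visible growth.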

Talaromyces marneffei [5] = assay: Antifungal activity against Penicillium marneffei by serial plate dilution method; type: functional
Aspergillus flavus [6] = assay: Antifungal activity against Aspergillus flavus NCIM No.524 by serial plate dilution method; type: functional
Pseudomonas aeruginosa [7] = assay: Antibacterial activity against Pseudomonas aeruginosa ATTC 27853 assessed as zone of inhibition after 16 to 18 hrs by serial plate dilution method; type: functional, ATCC27853; procedure, shortened: as §2
Staphylococcus aureus [8] = assay: Antibacterial activity against Staphylococcus aureus ATTC 25923 after 16 to 18 hrs by serial plate dilution method; type: functional; procedure, shortened: as §3
Aspergillus fumigatus [9] = assay: Antifungal activity against Aspergillus fumigatus NCIM No.902 by serial plate dilution method; type: functional
Staphylococcus aureus [10] = assay: Antibacterial activity against Staphylococcus aureus ATTC 25923 assessed as zone of inhibition after 16 to 18 hrs by serial plate dilution method; type: functional; procedure, shortened: as §2
[11] = tested on: Trichophyton mentagrophytes; assay: Antifungal activity against Trichophyton mentagrophytes by serial plate dilution method; type: functional
Pseudomonas aeruginosa [12] = assay: Antibacterial activity against Pseudomonas aeruginosa ATTC 27853 after 16 to 18 hrs by serial plate dilution method; type: functional; conditions: ATCC27853; procedure, shortened: as §3
Aspergillus fumigatus [13] = assay: Antifungal activity against Aspergillus fumigatus NCIM No.902 assessed as zone of inhibition by serial plate dilution method; type: functional; procedure, shortened: as §1
[14] = tested on: Trichophyton mentagrophytes; assay: Antifungal activity against Trichophyton mentagrophytes assessed as zone of inhibition by serial plate dilution method; type: functional; procedure, shortened: as §1
Bacillus subtilis [15] = assay: Antibacterial activity against Bacillus subtilis after 16 to 18 hrs by serial plate dilution method; type: functional; procedure, shortened: as §3
Escherichia coli [16] = assay: Antibacterial activity against Escherichia coli ATTC 25922 assessed as zone of inhibition after 16 to 18 hrs by serial plate dilution method; type: functional, ATCC25922; procedure, shortened: as §2

| MIC (Escherichia coli [4]) [µg/mL] | MIC (Talaromyces marneffei [5]) [µg/mL] | MIC (Aspergillus flavus [6]) [µg/mL] | MIC (Staphylococcus aureus [8]) [µg/mL] | MIC (Aspergillus fumigatus [9]) [µg/mL] | MIC [11] [µg/mL] | MIC (Pseudomonas aeruginosa [12]) [µg/mL] | MIC (Bacillus subtilis [15]) [µg/mL] | Compound | inhibition zone (IZ) (Aspergillus flavus [1]) [mm] | inhibition zone (IZ) (Bacillus subtilis [2]) [mm] | inhibition zone (IZ) (Talaromyces marneffei [3]) [mm] | inhibition zone (IZ) (Pseudomonas aeruginosa [7]) [mm] | inhibition zone (IZ) (Staphylococcus aureus [10]) [mm] | inhibition zone (IZ) (Aspergillus fumigatus [13]) [mm] | inhibition zone (IZ) [14] [mm] | inhibition zone (IZ) (Escherichia coli [16]) [mm] |
| --- | --- | --- | --- | --- | --- | --- | --- | --- | --- | --- | --- | --- | --- | --- | --- | --- |
| 12.5 (≈ 36.6 µM) | 6.25 (≈ 18.3 µM) | 6.25 (≈ 18.3 µM) | 12.5 (≈ 36.6 µM) | 6.25 (≈ 18.3 µM) | 6.25 (≈ 18.3 µM) | 25 (≈ 73.2 µM) | 12.5 (≈ 36.6 µM) | Clc1cc(Cl)c(Cl)c(-c2nc(-c3cccnc3)cs2)c1 | 16 | 11 | 16 | <10 | 11 | 16 | 16 | 11 |
| 6.25 (≈ 16.2 µM) | 25 (≈ 64.8 µM) | 12.5 (≈ 32.4 µM) | 12.5 (≈ 32.4 µM) | 12.5 (≈ 32.4 µM) | 25 (≈ 64.8 µM) | 6.25 (≈ 16.2 µM) | 25 (≈ 64.8 µM) | O=[N+]([O-])c1ccc(-c2csc(-c3cc(Cl)cc(Cl)c3Cl)n2)cc1 | 11 | <10 | <10 | 16 | 11 | 11 | <10 | 16 |
| 25 (≈ 60.6 µM) | 25 (≈ 60.6 µM) | 25 (≈ 60.6 µM) | 25 (≈ 60.6 µM) | 25 (≈ 60.6 µM) | 12.5 (≈ 30.3 µM) | 25 (≈ 60.6 µM) | 25 (≈ 60.6 µM) | COc1ccc(-c2csc(N/N=C/c3cc(Cl)cc(Cl)c3Cl)n2)cc1 | <10 | <10 | <10 | <10 | <10 | <10 | 11 | <10 |
| 6.25 (≈ 15 µM) | 6.25 (≈ 15 µM) | 6.25 (≈ 15 µM) | 6.25 (≈ 15 µM) | 25 (≈ 60 µM) | 25 (≈ 60 µM) | 6.25 (≈ 15 µM) | 6.25 (≈ 15 µM) | Cc1cc(C)nc(SCc2csc(-c3cc(Cl)cc(Cl)c3Cl)n2)n1 | 16 | 16 | 16 | 16 | 16 | <10 | <10 | 16 |
| 6.25 (≈ 14.1 µM) | 12.5 (≈ 28.3 µM) | 12.5 (≈ 28.3 µM) | 6.25 (≈ 14.1 µM) | 12.5 (≈ 28.3 µM) | 12.5 (≈ 28.3 µM) | 6.25 (≈ 14.1 µM) | 6.25 (≈ 14.1 µM) | NC(=O)c1cc(-c2csc(N/N=C/c3cc(Cl)cc(Cl)c3Cl)n2)ccc1O | 11 | 16 | 11 | 16 | 16 | 11 | 11 | 16 |
| 6.25 (≈ 16.7 µM) | 25 (≈ 66.6 µM) | 25 (≈ 66.6 µM) | 12.5 (≈ 33.3 µM) | 6.25 (≈ 16.7 µM) | 6.25 (≈ 16.7 µM) | 6.25 (≈ 16.7 µM) | 25 (≈ 66.6 µM) | Clc1ccc(-c2csc(-c3cc(Cl)cc(Cl)c3Cl)n2)cc1 | <10 | <10 | <10 | 16 | 11 | 16 | 16 | 16 |
| 6.25 (≈ 16.6 µM) | 25 (≈ 66.4 µM) | 25 (≈ 66.4 µM) | 6.25 (≈ 16.6 µM) | 6.25 (≈ 16.6 µM) | 6.25 (≈ 16.6 µM) | 6.25 (≈ 16.6 µM) | 6.25 (≈ 16.6 µM) | CN1CCN(Cc2csc(-c3cc(Cl)cc(Cl)c3Cl)n2)CC1 | <10 | 16 | <10 | 16 | 16 | 16 | 16 | 16 |
| 25 (≈ 54.5 µM) | 6.25 (≈ 13.6 µM) | 6.25 (≈ 13.6 µM) | 6.25 (≈ 13.6 µM) | 6.25 (≈ 13.6 µM) | 6.25 (≈ 13.6 µM) | 25 (≈ 54.5 µM) | 6.25 (≈ 13.6 µM) | Clc1cc(Cl)c(Cl)c(/C=N/Nc2nc(-c3ccc(-c4ccccc4)cc3)cs2)c1 | 16 | 16 | 16 | <10 | 16 | 16 | 16 | <10 |
| 25 (≈ 58.5 µM) | 25 (≈ 58.5 µM) | 25 (≈ 58.5 µM) | 6.25 (≈ 14.6 µM) | 25 (≈ 58.5 µM) | 25 (≈ 58.5 µM) | 25 (≈ 58.5 µM) | 6.25 (≈ 14.6 µM) | O=[N+]([O-])c1ccc(-c2csc(N/N=C/c3cc(Cl)cc(Cl)c3Cl)n2)cc1 | <10 | 16 | <10 | <10 | 16 | <10 | <10 | <10 |
| 12.5 (≈ 30 µM) | 12.5 (≈ 30 µM) | 12.5 (≈ 30 µM) | 25 (≈ 59.9 µM) | 12.5 (≈ 30 µM) | 12.5 (≈ 30 µM) | 25 (≈ 59.9 µM) | 25 (≈ 59.9 µM) | Clc1ccc(-c2csc(N/N=C/c3cc(Cl)cc(Cl)c3Cl)n2)cc1 | 11 | <10 | 11 | <10 | <10 | 11 | 11 | 11 |
| 12.5 (≈ 34.4 µM) | 12.5 (≈ 34.4 µM) | 25 (≈ 68.7 µM) | 12.5 (≈ 34.4 µM) | 25 (≈ 68.7 µM) | 25 (≈ 68.7 µM) | 25 (≈ 68.7 µM) | 12.5 (≈ 34.4 µM) | Clc1cc(Cl)c(Cl)c(-c2nc(CN3CCOCC3)cs2)c1 | <10 | 11 | 11 | <10 | 11 | <10 | <10 | 11 |
| 6.25 (≈ 15.6 µM) | 6.25 (≈ 15.6 µM) | 6.25 (≈ 15.6 µM) | 6.25 (≈ 15.6 µM) | 25 (≈ 62.5 µM) | 25 (≈ 62.5 µM) | 6.25 (≈ 15.6 µM) | 6.25 (≈ 15.6 µM) | NC(=O)c1cc(-c2csc(-c3cc(Cl)cc(Cl)c3Cl)n2)ccc1O | 16 | 16 | 16 | 16 | 16 | <10 | <10 | 16 |
